Columns and labels:
[1] = Cytotoxicity against human TERT immortalized BJ1 cells at 1 uM after 48 hrs by MTT assay relative to control; type: cell-based, BJ
Summary of the method: (§1)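 hTERT-immortalized BJ1 fibroblasts were grown in DMEM with 10% FCS, 1 mM pyruvate and 4 mM […]. Cells (about 2 × 10^3 per well) were seeded and held 24 h at 37 °C. Compounds were freshly dissolved in DMSO, diluted into medium and left on the cells 48 h. MTT was added for 4 h, then SDS/DMF lysis buffer for 16 h. Absorbance was read at 550 nm and expressed relative to untreated cells (100%).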

TK-10 = assay: Cytotoxicity against human TK10 cells at 10 uM after 48 hrs by MTT assay; type: functional; conditions: TK-10, 48 h, values are per cent of control
Summary of the method: (§2)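 Single-dose screen in the NCI 60-cell-line panel, run according to the Developmental Therapeutics Program protocol (one-dose mean graph). The result is the growth percentage of treated cells relative to untreated control cells.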

U-251 = assay: Cytotoxicity against human U251 cells at 10 uM after 48 hrs by MTT assay; type: functional; conditions: U-251, 48 h, values are per cent of control; summary of the method: as §2
HCT-15 = assay: Growth percent of human HCT15 cells at 10 uM after 48 hrs by MTT assay; conditions: HCT-15, 48 h
NCI-H460 = assay: Growth percent of human NCI-H460 cells at 10 uM after 48 hrs by MTT assay; conditions: NCI-H460, 48 h
786-0 = assay: Cytotoxicity against human 786-0 cells at 10 uM after 48 hrs by MTT assay; type: functional; conditions: 786-0, 48 h
Summary of the method: (§3)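 Single-dose screen on the NCI 60-cell-line panel, run to the Developmental Therapeutics Program protocol (one-dose mean graph). Each value is the growth percentage of treated cells against untreated control cells.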

[2] = biological target: T1, Telomerase reverse transcriptase (Homo sapiens, UniProt O14746); assay: Effect on human TERT expressed in BJ1 cells at 10 uM after 24 hrs by SEAP assay relative to control; conditions: BJ
T1 sequence (O14746 whole entry): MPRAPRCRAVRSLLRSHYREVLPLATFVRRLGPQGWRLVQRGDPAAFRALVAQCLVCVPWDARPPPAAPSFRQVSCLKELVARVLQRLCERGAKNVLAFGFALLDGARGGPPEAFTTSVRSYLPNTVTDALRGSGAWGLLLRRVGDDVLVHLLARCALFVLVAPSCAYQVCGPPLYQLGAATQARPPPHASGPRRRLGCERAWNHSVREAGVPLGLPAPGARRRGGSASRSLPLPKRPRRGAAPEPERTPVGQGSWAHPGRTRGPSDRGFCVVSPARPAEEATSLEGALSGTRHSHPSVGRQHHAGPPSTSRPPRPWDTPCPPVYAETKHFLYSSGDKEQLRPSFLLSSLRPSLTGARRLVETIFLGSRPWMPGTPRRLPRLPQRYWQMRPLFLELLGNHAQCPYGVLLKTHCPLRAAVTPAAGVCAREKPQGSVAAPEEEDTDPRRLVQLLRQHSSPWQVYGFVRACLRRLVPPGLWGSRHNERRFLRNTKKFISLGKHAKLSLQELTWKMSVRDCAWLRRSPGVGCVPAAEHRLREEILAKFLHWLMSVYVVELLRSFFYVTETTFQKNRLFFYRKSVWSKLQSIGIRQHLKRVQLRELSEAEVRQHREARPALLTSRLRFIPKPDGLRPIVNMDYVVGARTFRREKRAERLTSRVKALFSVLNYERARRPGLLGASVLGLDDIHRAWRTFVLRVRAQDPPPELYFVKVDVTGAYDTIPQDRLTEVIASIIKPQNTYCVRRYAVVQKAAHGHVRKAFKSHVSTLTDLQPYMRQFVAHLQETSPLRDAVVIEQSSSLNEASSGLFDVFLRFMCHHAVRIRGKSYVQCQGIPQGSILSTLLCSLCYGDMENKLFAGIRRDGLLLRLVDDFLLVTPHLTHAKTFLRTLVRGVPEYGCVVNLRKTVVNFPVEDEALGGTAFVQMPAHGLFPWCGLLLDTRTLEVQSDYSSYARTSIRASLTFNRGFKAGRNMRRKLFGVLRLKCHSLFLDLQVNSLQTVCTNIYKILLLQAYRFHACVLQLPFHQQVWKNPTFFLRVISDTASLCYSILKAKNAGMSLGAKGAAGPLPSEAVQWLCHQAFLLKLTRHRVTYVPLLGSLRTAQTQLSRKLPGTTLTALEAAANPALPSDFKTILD

OVCAR-5 = assay: Cytotoxicity against human OVCAR5 cells at 10 uM after 48 hrs by MTT assay; type: functional; conditions: OVCAR-5, 48 h; summary of the method: as §3
[3] = Cytotoxicity against human H1299 cells at 10 uM after 48 hrs by MTT assay realtive to control; type: functional; conditions: NCI-H1299, 48 h
Summary of the method: (§4)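 H1299 non-small-cell lung cells were kept in RPMI 1640 with 10% FBS and penicillin/streptomycin at 37 °C under 5% CO2. About 2 × 10^3 cells per well were pre-incubated for 24 h. Compound was added from freshly made DMSO solution diluted in complete medium and left for 48 h. MTT was then added for 4 h at 37 °C, followed by 20% SDS/50% DMF lysis buffer for 16 h at 37 °C, and absorbance read at 550 nm.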

SW-620 = assay: Cytotoxicity against human SW620 cells at 10 uM after 48 hrs by MTT assay; type: functional; conditions: SW-620, 48 h, values are per cent of control; summary of the method: as §2
SNB-19 = assay: Cytotoxicity against human SNB19 cells at 10 uM after 48 hrs by MTT assay; type: functional; conditions: SNB-19, 48 h, values are per cent of control; summary of the method: as §3
HOP-62 = assay: Cytotoxicity against human HOP62 cells at 10 uM after 48 hrs by MTT assay; type: functional; conditions: HOP-62, 48 h; summary of the method: as §3
KM12 = assay: Cytotoxicity against human KM12 cells at 10 uM after 48 hrs by MTT assay; type: functional; conditions: KM12, 48 h; for growth, % of control at 10 µM: values are per cent of control; summary of the method: as §3
A498 = assay: Cytotoxicity against human A498 cells at 10 uM after 48 hrs by MTT assay; type: functional; conditions: A498, 48 h; summary of the method: as §3
MOLT-4 = assay: Cytotoxicity against human MOLT4 cells at 10 uM after 48 hrs by MTT assay; type: functional; conditions: MOLT-4, 48 h; summary of the method: as §3
BT-549 = assay: Cytotoxicity against human BT549 cells at 10 uM after 48 hrs by MTT assay; type: functional; conditions: BT-549, 48 h; summary of the method: as §3
CCRF-CEM = assay: Cytotoxicity against human CCRF-CEM cells at 10 uM after 48 hrs by MTT assay; type: functional; summary of the method: as §3
SK-MEL-28 = assay: Cytotoxicity against human SK-MEL-28 cells at 10 uM after 48 hrs by MTT assay; type: functional; conditions: SK-MEL-28, 48 h, values are per cent of control; summary of the method: as §3
OVCAR-3 = assay: Cytotoxicity against human OVCAR-3 cells at 10 uM after 48 hrs by MTT assay; type: functional; conditions: OVCAR-3, 48 h; summary of the method: as §3
Hs-578T = assay: Cytotoxicity against human HS578T cells at 10 uM after 48 hrs by MTT assay; type: functional; conditions: values are per cent of control; summary of the method: as §3
SN12C = assay: Cytotoxicity against human SN12C cells at 10 uM after 48 hrs by MTT assay; type: functional; summary of the method: as §3
K562 = assay: Cytotoxicity against human K562 cells at 10 uM after 48 hrs by MTT assay; type: functional; conditions: K562, 48 h; summary of the method: as §3
[4] = Cytotoxicity against human CAK1-1 cells at 10 uM after 48 hrs by MTT assay; type: functional; conditions: CAK1-1, 48 h; summary of the method: as §3
SF-539 = assay: Cytotoxicity against human SF539 cells at 10 uM after 48 hrs by MTT assay; type: functional; conditions: SF-539, 48 h, values are per cent of control; summary of the method: as §3
M14 = assay: Cytotoxicity against human M14 cells at 10 uM after 48 hrs by MTT assay; type: functional; conditions: M14, 48 h, values are per cent of control; summary of the method: as §3
NCI-H522 = assay: Growth percent of human NCI-H522 cells at 10 uM after 48 hrs by MTT assay; conditions: NCI-H522, 48 h
SK-MEL-5 = assay: Cytotoxicity against human SK-MEL-5 cells at 10 uM after 48 hrs by MTT assay; type: functional; conditions: SK-MEL-5, 48 h, values are per cent of control; summary of the method: as §3
[5] = Cytotoxicity against human TERT immortalized BJ1 cells at 10 uM after 48 hrs by MTT assay relative to control; type: cell-based, BJ; summary of the method: as §1
DU-145 = assay: Cytotoxicity against human DU145 cells at 10 uM after 48 hrs by MTT assay; type: functional; conditions: DU-145, 48 h, values are per cent of control; summary of the method: as §3
UACC-62 = assay: Cytotoxicity against human UACC62 cells at 10 uM after 48 hrs by MTT assay; type: functional; conditions: UACC-62, 48 h, values are per cent of control; summary of the method: as §2
[6] = Cytotoxicity against human H1299 cells at 100 uM after 48 hrs by MTT assay realtive to control; type: functional; conditions: NCI-H1299, 48 h; summary of the method: as §4
[7] = biological target: T1, Telomerase reverse transcriptase; assay: Effect on human TERT expressed in H1299 cells at 1 uM after 24 hrs by SEAP assay relative to control
OVCAR-4 = assay: Cytotoxicity against human OVCAR4 cells at 10 uM after 48 hrs by MTT assay; type: functional; conditions: OVCAR-4, 48 h; summary of the method: as §3
NCI-H226 = assay: Cytotoxicity against human NCI-H226 cells at 10 uM after 48 hrs by MTT assay; type: functional; conditions: NCI-H226, 48 h; summary of the method: as §3

Compound	viability at 48 h, 1 µM [1] [%]	growth, % of control at 10 µM (TK-10) [%]	growth, % of control at 10 µM (U-251) [%]	growth percent at 10 µM (HCT-15) [%]	growth percent at 10 µM (NCI-H460) [%]	growth percent at 10 µM (786-0) [%]	growth percent at 10 µM (OVCAR-5) [%]	viability at 10 µM [3] [%]	growth, % of control at 10 µM (SW-620) [%]	growth, % of control at 10 µM (SNB-19) [%]	growth percent at 10 µM (HOP-62) [%]	growth percent at 10 µM (A498) [%]	growth percent at 10 µM (MOLT-4) [%]	growth percent at 10 µM (BT-549) [%]	growth percent at 10 µM (CCRF-CEM) [%]	growth, % of control at 10 µM (SK-MEL-28) [%]	growth percent at 10 µM (OVCAR-3) [%]	growth, % of control at 10 µM (Hs-578T) [%]	growth percent at 10 µM (SN12C) [%]	growth percent at 10 µM (K562) [%]	other results
CC(=O)Nc1ccc2c(c1)C(=O)c1cc(NC(C)=O)ccc1C2=O	106	118	95.1	93.9	109	97.7	102	83	103	94.4	111	116	97	93.3	99.8	118	111	133	113	98.5	residual activity [2]: 117%; growth percent at 10 µM (KM12): 106%; growth percent at 10 µM [4]: 105%; growth, % of control at 10 µM (SF-539): 103%; growth, % of control at 10 µM (M14): 105%; growth percent at 10 µM (NCI-H522): 93.6%; growth, % of control at 10 µM (SK-MEL-5): 109%; viability at 48 h, 10 µM [5]: 91%; growth, % of control at 10 µM (DU-145): 117%; growth, % of control at 10 µM (UACC-62): 101%; viability at 100 µM [6]: 55%; residual activity [7]: 97%; growth percent at 10 µM (OVCAR-4): 104%
CN(C)CC(=O)Nc1ccc2c(c1)C(=O)c1cc(NC(=O)CN(C)C)ccc1C2=O	96	73.5	16.1	16.3	5.01	68.6	73.2	55	23.4	79.6	29	-6.39	29.1	85.4	-13.2	32.1	43.6	-6.11	28	34.9	growth percent at 10 µM (NCI-H226): 89.1%; residual activity [2]: 44%; growth, % of control at 10 µM (KM12): 67%; growth percent at 10 µM [4]: 59.3%; growth, % of control at 10 µM (SF-539): -3.72%; growth, % of control at 10 µM (M14): 75%; growth percent at 10 µM (NCI-H522): 61.8%; growth, % of control at 10 µM (SK-MEL-5): 82.6%; viability at 48 h, 10 µM [5]: 45%; growth, % of control at 10 µM (DU-145): 78.7%; growth, % of control at 10 µM (UACC-62): 22.3%; viability at 100 µM [6]: 15%; residual activity [7]: 87%; growth percent at 10 µM (OVCAR-4): 45.7%
CCN(CC)CCC(=O)Nc1ccc2c(c1)C(=O)c1cc(NC(=O)CCN(CC)CC)ccc1C2=O	103	17.2	21.6	17.4	9.5	24.7	33.6	41	16.9	75.8	11.7	-38.8	5.42	57	-6.02	2.56	10.4	-23.8	8.63	8.1	growth percent at 10 µM (NCI-H226): 49.9%; residual activity [2]: 49%; growth, % of control at 10 µM (KM12): 21.8%; growth percent at 10 µM [4]: 3.27%; growth, % of control at 10 µM (SF-539): 37.1%; growth, % of control at 10 µM (M14): 62.8%; growth percent at 10 µM (NCI-H522): 28%; growth, % of control at 10 µM (SK-MEL-5): 82.8%; viability at 48 h, 10 µM [5]: 55%; growth, % of control at 10 µM (DU-145): 10.2%; growth, % of control at 10 µM (UACC-62): 44.5%; viability at 100 µM [6]: 1%; residual activity [7]: 76%; growth percent at 10 µM (OVCAR-4): 24.9%
O=C1c2ccc(NC(=O)C3CC3)cc2C(=O)c2cc(NC(=O)C3CC3)ccc21	60	136	72.6	86.3	89	94.9	112	36	105	98.8	91.6	92.3	94.3	92.5	90.7	109	103	119	82.9	91.6	growth percent at 10 µM (NCI-H226): 101%; growth percent at 10 µM (KM12): 92.7%; growth percent at 10 µM [4]: 88.4%; growth, % of control at 10 µM (SF-539): 93.2%; growth, % of control at 10 µM (M14): 98.9%; growth percent at 10 µM (NCI-H522): 89.4%; growth, % of control at 10 µM (SK-MEL-5): 75.7%; viability at 48 h, 10 µM [5]: 44%; growth, % of control at 10 µM (DU-145): 98.8%; growth, % of control at 10 µM (UACC-62): 81%; viability at 100 µM [6]: 43%; residual activity [7]: 80%; growth percent at 10 µM (OVCAR-4): 97.5%
O=C(CCN1CCCC1)Nc1ccc2c(c1)C(=O)c1cc(NC(=O)CCN3CCCC3)ccc1C2=O	82	31.2	18.2	56.1	25.5	40.5	18.8	54	20	67	18.8	-0.91	23	76.9	3.74	15	36.9	5.26	6.68	6.4	growth percent at 10 µM (NCI-H226): 41.1%; residual activity [2]: 67%; growth percent at 10 µM (KM12): 32.5%; growth percent at 10 µM [4]: 55.5%; growth, % of control at 10 µM (SF-539): 33.8%; growth, % of control at 10 µM (M14): 53.9%; growth percent at 10 µM (NCI-H522): 29.2%; growth, % of control at 10 µM (SK-MEL-5): 56.9%; viability at 48 h, 10 µM [5]: 68%; growth, % of control at 10 µM (DU-145): 29.5%; growth, % of control at 10 µM (UACC-62): 42.7%; viability at 100 µM [6]: 12%; residual activity [7]: 73%; growth percent at 10 µM (OVCAR-4): 49.8%

Source: ChEMBL document CHEMBL1155063 (Bioorg Med Chem, 2008)
